In brackets after ≈: the same amount, converted by molar mass. Activity calls are given as the source filed them. The calls are words filed in the database; no cut-off is given here.
Tests used:
[1] = tested on: KB; assay: Cytotoxicity against human KB cells; type: functional; conditions: read-out: ED50 (the source's name)
[2] = tested on: Plasmodium falciparum; assay: Antimalarial activity against chloroquine-sensitive Plasmodium falciparum D6; type: functional, organism-based
Outline: (§1)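 In vitro growth inhibition of Plasmodium falciparum clones D6 (chloroquine-sensitive) and W2 (chloroquine-resistant); IC50 reported in μg/mL.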

[3] = tested on: Plasmodium falciparum; assay: Antimalarial activity against chloroquine-resistant Plasmodium falciparum W2; type: functional, organism-based; outline: as §1
[4] = Selectivity index, ratio of IC50 for human KB cells to IC50 for Plasmodium falciparum D6; type: toxicity, cell-based; conditions: KB cells versus Plasmodium falciparum D6, read-out: Ratio IC50
Outline: (§2)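 Plasmodium falciparum clones were assayed in vitro: D6 (chloroquine-sensitive) and W2 (chloroquine-resistant). IC50 is in μg/mL. The selectivity index is the ratio of the antimalarial to the cytotoxic activity.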

[5] = Selectivity index, ratio of IC50 for human KB cells to IC50 for Plasmodium falciparum W2; type: toxicity, cell-based; conditions: KB cells versus Plasmodium falciparum W2, read-out: Ratio IC50; outline: as §2
[6] = tested on: Lu1; assay: Cytotoxicity against human Lu1 cells; type: functional; conditions: read-out: ED50 (the source's name)
[7] = tested on: KB; assay: Cytotoxicity against vinblastine-sensitive human KB cells; type: functional; conditions: read-out: ED50 (the source's name)
[8] = tested on: KB; assay: Cytotoxicity against vinblastine-resistant human KB cells; type: functional; conditions: read-out: ED50 (the source's name)
Outline: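 The vinblastine-resistant KB-V1 line was tested both with and without added vinblastine in the cultured tumour-cell cytotoxicity panel. Results are reported as ED50.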

[9] = tested on: LNCaP; assay: Cytotoxicity against human LNCAP cells; type: functional; conditions: read-out: ED50 (the source's name)
[10] = tested on: ZR-75-1; assay: Cytotoxicity against human ZR-75-1 cells; type: functional; conditions: read-out: ED50 (the source's name)
[11] = tested on: Escherichia coli; assay: Antimicrobial activity against Escherichia coli at 10 ug; type: functional, organism-based
Outline: (§3)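 Direct bioautography: each compound is spotted onto TLC plates and the solvent evaporated. The test organism is then grown directly on the plate. Growth inhibition is scored at the spot as active (+) or very active (++). Where a number is given, it is the radius in mm of the inhibition zone around the spot.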

[12] = tested on: Escherichia coli; assay: Antimicrobial activity against Escherichia coli at 5 ug; type: functional, organism-based; outline: as §3
[13] = tested on: Escherichia coli; assay: Antimicrobial activity against Escherichia coli at 1 ug; type: functional, organism-based; outline: as §3
[14] = tested on: Escherichia coli; assay: Antimicrobial activity against Escherichia coli at 0.1 ug; type: functional, organism-based; outline: as §3
[15] = tested on: Micrococcus luteus; assay: Antimicrobial activity against Micrococcus luteus at 10 ug; type: functional, organism-based; outline: as §3
[16] = tested on: Micrococcus luteus; assay: Antimicrobial activity against Micrococcus luteus at 5 ug; type: functional, organism-based; outline: as §3
[17] = tested on: Micrococcus luteus; assay: Antimicrobial activity against Micrococcus luteus at 1 ug; type: functional, organism-based; outline: as §3
[18] = tested on: Micrococcus luteus; assay: Antimicrobial activity against Micrococcus luteus at 0.1 ug; type: functional, organism-based; outline: as §3
[19] = tested on: Bacillus subtilis; assay: Antimicrobial activity against Bacillus subtilis at 10 ug; type: functional, organism-based; outline: as §3
[20] = tested on: Bacillus subtilis; assay: Antimicrobial activity against Bacillus subtilis at 5 ug; type: functional, organism-based; outline: as §3
[21] = tested on: Bacillus subtilis; assay: Antimicrobial activity against Bacillus subtilis at 1 ug; type: functional, organism-based; outline: as §3
[22] = tested on: Bacillus subtilis; assay: Antimicrobial activity against Bacillus subtilis at 0.1 ug; type: functional, organism-based; outline: as §3
[23] = tested on: Penicillium oxalicum; assay: Antimicrobial activity against Penicillium oxalicum at 10 ug; type: functional; conditions: read-out: IZ; outline: as §3
[24] = tested on: Penicillium oxalicum; assay: Antimicrobial activity against Penicillium oxalicum at 5 ug; type: functional; conditions: read-out: IZ; outline: as §3
[25] = tested on: Penicillium oxalicum; assay: Antimicrobial activity against Penicillium oxalicum at 1 ug; type: functional; conditions: read-out: IZ; outline: as §3
[26] = tested on: Penicillium oxalicum; assay: Antimicrobial activity against Penicillium oxalicum at 0.1 ug; type: functional; conditions: read-out: IZ; outline: as §3
[27] = biological target: Human immunodeficiency virus type 1 reverse transcriptase (Human immunodeficiency virus 1, UniProt Q72547); assay: Inhibition of HIV1 RT at 200 uM
Outline: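 HIV-1 reverse transcriptase inhibition was measured in an ELISA-based system.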

[28] = Inhibition of TK assessed as residual activity at 200 ug/ml
Outline: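 The enzyme was tyrosine kinase p56lck, with test compounds at 200 μg/mL. The read-out is the remaining enzyme activity.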

[29] = tested on: Penicillium oxalicum; assay: Antimicrobial activity against Penicillium oxalicum at 0.01 ug; type: functional; outline: as §3

Structure (SMILES) | EC50 [1] [µg/mL] | IC50 [2] [µg/mL] | IC50 [3] [µg/mL] | selectivity ratio [4] | selectivity ratio [5] | EC50 [6] [µg/mL] | EC50 [7] [µg/mL] | EC50 [8] [µg/mL] | EC50 [9] [µg/mL] | EC50 [10] [µg/mL] | Activity [11] | Activity [12] | Activity [13] | Activity [14] | Activity [15] | Activity [16] | Activity [17] | Activity [18] | Activity [19] | Activity [20] | other results
C[C@@H]1CC[C@H]2[C@@H](C)C(=O)O[C@@H]3O[C@@]4(C)CC[C@@H]1[C@]32OO4 [ARTEMISININ] | > 20 | 0.001 (≈ 0.00354 µM) | 0.006 (≈ 0.0213 µM) | > 18200 | > 3280 | – | – | – | – | – | – | – | – | – | – | – | – | – | – | – | –
CCC[C@@H](O)C1=C(Br)/C(=C/I)OC1=O | 0.4 (≈ 1.07 µM) | 6.8 (≈ 18.2 µM) | > 10 | < 1 | – | 1.3 (≈ 3.49 µM) | 4.1 (≈ 11 µM) | 0.3 (≈ 0.804 µM) | < 0.1 | 0.3 (≈ 0.804 µM) | Active | Active | Active | inactive | Active | Active | Active | inactive | Active | Active | Activity [21]: inactive; Activity [22]: inactive; zone of inhibition at 10 µg/disc [23]: 20 mm; zone of inhibition at 5 µg/disc [24]: 18 mm; zone of inhibition at 1 µg/disc [25]: 12 mm; zone of inhibition at 0.1 µg/disc [26]: 4 mm; IC50 [27]: 700 µM; Activity [28]: 4.2%
OC(c1cc(C(F)(F)F)nc2c(C(F)(F)F)cccc12)C1CCCCN1 (configuration not stated) [MEFLOQUINE] | 3.5 (≈ 9.25 µM) | 0.005 (≈ 0.0132 µM) | 0.001 (≈ 0.00264 µM) | 710 | 4380 | – | – | – | – | – | – | – | – | – | – | – | – | – | – | – | –
CCC[C@@H](OC(C)=O)C1=C(Br)/C(=C/I)OC1=O | 0.1 (≈ 0.241 µM) | 4.6 (≈ 11.1 µM) | > 10 | < 1 | – | 1.5 (≈ 3.61 µM) | 3.6 (≈ 8.67 µM) | 0.2 (≈ 0.482 µM) | 2 (≈ 4.82 µM) | < 0.1 | Active | Active | inactive | inactive | Active | Active | Active | Active | Active | Active | Activity [21]: Active; Activity [22]: inactive; zone of inhibition at 10 µg/disc [23]: 17 mm; zone of inhibition at 5 µg/disc [24]: 21 mm; zone of inhibition at 1 µg/disc [25]: 9 mm; zone of inhibition at 0.1 µg/disc [26]: 6 mm; IC50 [27]: 700 µM; Activity [29]: inactive
CCC[C@@H](OC(C)=O)C1=C(Br)C(=C(Br)Br)OC1=O | 0.3 (≈ 0.671 µM) | 2.2 (≈ 4.92 µM) | 9.1 (≈ 20.4 µM) | < 1 | < 1 | 1.1 (≈ 2.46 µM) | 0.5 (≈ 1.12 µM) | 3.5 (≈ 7.83 µM) | 2.1 (≈ 4.7 µM) | < 0.1 | Active | Active | inactive | inactive | Active | Active | Active | Active | Active | Active | Activity [21]: Active; zone of inhibition at 10 µg/disc [23]: 12 mm; zone of inhibition at 5 µg/disc [24]: 14 mm; zone of inhibition at 1 µg/disc [25]: 10 mm; zone of inhibition at 0.1 µg/disc [26]: 6 mm; IC50 [27]: 700 µM; Activity [28]: 1.9%; zone of inhibition at 0.01 µg/disc ([29]; read-out: IZ): 3 mm

From ChEMBL document CHEMBL1158040, “Biological activities and 3D QSAR studies of a series of Delisea pulchra (cf. fimbriata) derived natural products” (J Nat Prod, 2006)
